This is a sample that favours compounds with a hit; in the whole collection about 0.22% have one here.
IDH1 mut inh – IDH1 R132H (human) inhibition | O75874 | IDH1 R132H reductase, diaphorase/resazurin fluorescence, 60 min | inhibition, % at 10 µM | 70,000 tested, 0.18% active; in the data active = inhibition above about 34%;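 note: 0% = DMSO and 100% = no enzyme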
Target sequence (O75874 whole entry R132H): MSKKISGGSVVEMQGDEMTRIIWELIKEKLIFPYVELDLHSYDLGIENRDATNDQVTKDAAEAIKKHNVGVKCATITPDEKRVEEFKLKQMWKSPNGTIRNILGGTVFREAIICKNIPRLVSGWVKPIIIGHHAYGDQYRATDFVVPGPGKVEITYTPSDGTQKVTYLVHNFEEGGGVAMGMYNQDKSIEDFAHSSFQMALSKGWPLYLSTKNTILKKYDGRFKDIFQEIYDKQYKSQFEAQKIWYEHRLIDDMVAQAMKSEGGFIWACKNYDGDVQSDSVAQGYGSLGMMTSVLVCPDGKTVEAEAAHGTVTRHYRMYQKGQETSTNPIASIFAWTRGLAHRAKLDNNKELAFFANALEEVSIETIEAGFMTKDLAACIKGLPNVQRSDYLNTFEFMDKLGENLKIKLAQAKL
GASC1 inh – inhibitors of human demethylase GASC-1 KDM4C. 96,000 tested, 0.15% active. GST-KDM4C 2-372, H3K9me3 peptide, LANCE TR-FRET. AID 720574. inhibition, % at 12.5 µM;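 active = mean replicate inhibition above about 25%, with at least 55% of replicates also reaching it, limit read from the data, passing the limit was not always enough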
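Test system – GST-tagged GASC-1 (JMJD2C) catalytic fragment, aa 2-372 · Medium – HEPES buffer, pH 7.5, plus ascorbate · Reagent – H3K9me3 peptide with Fe(II)/2OG · Compound – one test concentration per compound · Timing – 30 min reaction, 60 min detection, RT · Technique – TR-FRET with Eu antibody and ULight streptavidin, EDTA stop · Read-out basis – inhibition from TR-FRET ratio decrease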
The depositor's hits bear a star; ? = inconclusive; · = no result shown.

SMILES	IDH1 mut inh	GASC1 inh
Cc1cc(O)cc(Oc2cc(C)cc(O)c2O)c1	56*	·
Cc1ccc(NS(=O)(=O)c2cc(C(=O)NCC3CCCO3)ccc2Cl)c(C)c1 (configuration not stated)	0	·
COCC#Cc1ccc2c(c1)O[C@H](CN(C)Cc1cccnc1)[C@@H](C)CN([C@@H](C)CO)S2(=O)=O	7	0
CN1C(=O)c2cc(NC(=O)C3CC3)ccc2OC[C@H]2O[C@@H](CC(=O)O)CC[C@@H]21	·	44*
C[C@@H](O)C#Cc1ccc2c(c1)O[C@@H](CN(C)Cc1cncnc1)[C@@H](C)CN([C@@H](C)CO)S2(=O)=O	34*	36*
Cc1ccc(NC(=O)CSc2nc(-c3cccs3)cc(C(F)(F)F)n2)c([N+](=O)[O-])c1	-1	·
CO[C@@H]1CN(C)C(=O)c2cc(NS(C)(=O)=O)ccc2OC[C@H](C)N(C(=O)CC2CC2)C[C@H]1C	0	0
CCCNC(=O)C[C@@H]1C[C@H]2c3cc(NC(=O)CC4CC4)ccc3O[C@H]2[C@H](CO)O1	?	41*
Cc1noc(C)c1NC(=O)N(C)C[C@H]1Oc2cc(C#CCN(C)C)ccc2S(=O)(=O)N([C@H](C)CO)C[C@@H]1C	0	1
COCCNC(=O)C[C@@H]1C[C@H]2c3cc(N(C)C)ccc3O[C@H]2[C@H](CO)O1	0	39*
CCC(=O)Nc1ccc2c(c1)OC[C@H](C)N(CC1CCOCC1)C[C@H](C)[C@H](OC)CN(C)C2=O	2	44*
C[C@@H]1CN([C@@H](C)CO)C(=O)Cc2cc(NC(=O)Nc3ccc(F)cc3)ccc2O[C@@H]1CN(C)Cc1ccncc1	18	·
CC(C(=O)Nc1cccc(Cl)c1)N(c1ccc(Cl)cc1)S(C)(=O)=O (configuration not stated)	0	·
COc1ccc(CCNc2ncnc3scc(-c4cccs4)c23)cc1OC	3	·
CN(C)c1ccc2c(c1)[C@@H]1C[C@@H](CC(=O)NCc3ccccc3)O[C@H](CO)[C@@H]1O2	-3	25
CC(=O)c1ccc(NC(=O)CCCC(=O)O)cc1	0	·
O=C(NCC[C@H]1CC[C@H](NC(=O)c2cccnc2)[C@H](CO)O1)Nc1ccc(F)cc1	94*	65*
COCC(=O)N(C)C[C@@H]1Oc2ncc(C#CC3(O)CCCC3)cc2C(=O)N([C@H](C)CO)C[C@@H]1C	0	3
